For orientation: IC50 means the midpoint of a concentration-inhibition curve. For orientation: logP means the decadic logarithm of the partition coefficient of the neutral form, usually between octanol and water. Low values mean lower lipophilicity, high ones higher lipophilicity.

Data set [1] deals with T1, Voltage-gated L-type calcium channel (Rattus norvegicus, UniProt P22002+Q02485+P27732). Kind of data set: Percentage decrease in blood pressure at a dose of 135 uM/kg for 6-12 hr in spontaneously hypertensive rats. Type of data set: functional, tissue-based. Summed up:
(§1)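 Spontaneously hypertensive rats, n = 5, given 135 µmol/kg orally; systolic pressure recorded directly; maximum percent fall from predrug control noted within 0-6, 6-12 and 12-18 h windows after dosing; mean of five rats.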

In data set [2] the target is T1, Voltage-gated L-type calcium channel. Kind of data set: Percentage decrease in blood pressure at a dose of 135 uM/kg for 12-18 hr in spontaneously hypertensive rats. The format is functional, tissue-based. The procedure, abridged:
as §1

For data set [3] the target is unchanged. The data set can be described thus: Percentage decrease in blood pressure at a dose of 135 uM/kg for 0-6 h in spontaneously hypertensive rats. The format is functional, tissue-based. The procedure, abridged:
as §1

A short description of data set [4]: Concentration required to cause 50% relaxation of maximal contraction in circumferential rabbit aorta strips in response to KCl (100 mM). Type of data set: functional, tissue-based, Oryctolagus cuniculus. Particulars: Oryctolagus cuniculus, Aorta.
A short description of data set [5]: Partition coefficient (logP). The format is physicochemical. The following applies: octanol/water.
Data set [6] deals with T1, Voltage-gated L-type calcium channel. Kind of data set: Percentage decrease in blood pressure at a dose of 270 umol/kg for 12-18 h in spontaneously hypertensive rats. Type of data set: functional, tissue-based. The procedure, abridged: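 Spontaneously hypertensive rats, n = 5, dosed orally at 270 µmol/kg; systolic pressure recorded directly; maximum percent fall from predrug control within the 12-18 h window after dosing; mean of five rats.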

For data set [7] the target is unchanged. The data set can be described thus: Percentage decrease in blood pressure at a dose of 135 uM/kg for 0-6 hr in spontaneously hypertensive rats. The format is functional, tissue-based. Summed up:
as §1

For `COc1ccc([C@@H]2Cc3cc(C(F)(F)F)ccc3N(CCN(C)C)C(=O)[C@@H]2SC(C)=O)cc1`, the “Decrease in blood pressure” value was 18% in data set [1], 23% in data set [2] and 13% in data set [3]. Also, in data set [4], inhibition was half-maximal at 68 nM (IC50). In addition, the logP in data set [5] is 3.4.
As to `COc1ccc([C@@H]2Cc3cc(Cl)ccc3N(CCN(C)C)C(=O)[C@@H]2OC(C)=O)cc1`, the “Decrease in blood pressure” value in data set [1] is 14%; in data set [3], 13%; in data set [6] it was 18%. The same compound yielded a logP in data set [5] of 2.2.
Take `COc1ccc([C@@H]2Cc3cc(SC)ccc3N(CCN(C)C)C(=O)[C@@H]2OC(C)=O)cc1`: the figures for the “Decrease in blood pressure” value in data set [1], in data set [2] and in data set [3] were 20%, 21% and 19%, respectively. The compound also displayed a 50% inhibitory concentration (IC50) in data set [4] of 600 nM. Besides, the logP in data set [5] turned out to be 2.
For `COc1ccc([C@H]2CC(=O)N(CCN(C)C)c3cccc(C(F)(F)F)c3C2)cc1`, in that order: 3%, 3%, 2%, 1100 nM and 3.1.
With `COc1ccc([C@@H]2Cc3c(OC)cccc3N(CCN(C)C)C(=O)[C@@H]2C)cc1`, the “Decrease in blood pressure” value was 10% in data set [1], 8% in data set [2] and 7% in data set [3]. The same compound gave an IC50 in data set [4] of 420 nM. This compound showed a lipophilicity (logP) in data set [5] of 2.6.
Consider `CC[C@H]1C(=O)N(CCN(C)C)c2cccc(C(F)(F)F)c2C[C@H]1c1ccc(OC)cc1`, for which the “Decrease in blood pressure” value turned out to be 19% in data set [1], 15% in data set [2] and 21% in data set [3]. In data set [4], this compound had an IC50 of 12 nM. In data set [5], this compound registered a logP of 4.3.
Consider `COc1ccc([C@@H]2Cc3c(C#N)cccc3N(CCN(C)C)C(=O)[C@@H]2OC(C)=O)cc1`, for which the figures for the “Decrease in blood pressure” value in data set [1], in data set [2] and in data set [3] were 7%, 9% and 9%, respectively. The same compound had an IC50 in data set [4] of 120 nM. Further, the log partition coefficient (logP) in data set [5] was found to be 1.3.
As for `COc1ccc([C@@H]2Cc3c(C(N)=O)cccc3N(CCN(C)C)C(=O)[C@@H]2OC(C)=O)cc1`, the “Decrease in blood pressure” value in data set [1] is on record as 12%; in data set [2], 12%; in data set [3], 13%. This compound also had an IC50 in data set [4] of more than 30000 nM. This compound also returned a logP in data set [5] of -1.
Consider `CNC(=O)Oc1ccc2c(c1)C[C@@H](c1ccc(OC)cc1)[C@@H](OC(C)=O)C(=O)N2CCN(C)C`, for which the “Decrease in blood pressure” value is reported as 10% in data set [1], 12% in data set [2] and 7% in data set [3]. In data set [4], this compound returned an IC50 of 310 nM. Also, the logP in data set [5] was 0.31.
As for `COc1ccc([C@@H]2Cc3c(ccc(Br)c3OC)N(CCN(C)C)C(=O)[C@@H]2C)cc1`, the “Decrease in blood pressure” value in data set [1] was found to be 12%; in data set [2] it was 14%; in data set [3] it was 9%. In data set [4], this compound displayed an IC50 of 85 nM. The same compound showed a logP in data set [5] of 3.4.
As to `COc1ccc([C@@H]2Cc3ccccc3N(CCN(C)C)C(=O)[C@@H]2C)cc1`, the figures for the “Decrease in blood pressure” value in data set [1], in data set [2] and in data set [3] were 4%, 8% and 6%, respectively. In data set [4], this compound had a 50% inhibitory concentration (IC50) of 1100 nM. In addition, in data set [5], the lipophilicity (logP) worked out at 2.5.
With `COc1ccc([C@@H]2Cc3cc(C(F)(F)F)ccc3N(CCN(C)C)C(=O)[C@@H]2OC(C)=O)cc1`, the figures for the “Decrease in blood pressure” value in data set [1], in data set [2] and in data set [3] were 19%, 18% and 19%, respectively. This compound came in with an IC50 in data set [4] of 1900 nM. For the same compound, the logP in data set [5] came out at 2.8.
Consider `COc1ccc([C@@H]2Cc3cc(SC(C)(C)C)ccc3N(CCN(C)C)C(=O)[C@@H]2OC(C)=O)cc1`, for which the “Decrease in blood pressure” value in data set [1] is 11%; in data set [2], 14%; in data set [3], 10%. This compound registered an IC50 in data set [4] of 9000 nM. For the same compound, the logP in data set [5] is 3.6.
Regarding `COc1ccc([C@@H]2Cc3c(cccc3C(F)(F)F)N(CCN(C)C)C(=O)[C@@H]2Cc2ccccc2)cc1`, the “Decrease in blood pressure” value in data set [1] is listed as 8%; in data set [2], 6%; in data set [3] it was 14%. In data set [4], half-maximal inhibition (IC50) was put at 790 nM. This compound registered a logP in data set [5] of 5.2.
For the compound `C=CC[C@H]1C(=O)N(CCN(C)C)c2cccc(C(F)(F)F)c2C[C@H]1c1ccc(OC)cc1`, the “Decrease in blood pressure” value in data set [2] came out at 29%; in data set [3] it was 24%. This compound came in with a half-maximal inhibitory concentration (IC50) in data set [4] of 100 nM. The logP in data set [5] came out at 4.6.
`COc1ccc([C@@H]2Cc3cc(C(F)(F)F)ccc3N(CCN(C)C)C(=O)[C@@H]2NC(C)=O)cc1`: the figures for the “Decrease in blood pressure” value in data set [1], in data set [2] and in data set [3] were 12%, 10% and 12%, respectively. Moreover, it took 9200 nM to reach half-maximal inhibition in data set [4] (IC50). The same compound yielded a lipophilicity (logP) in data set [5] of 1.6.
As to `COc1ccc([C@@H]2Cc3cc(Oc4ccccc4)ccc3N(CCN(C)C)C(=O)[C@@H]2OC(C)=O)cc1`, the “Decrease in blood pressure” value in data set [1] is listed as 12%; in data set [2], 16%; in data set [3], 16%. Also, in data set [4], half-maximal inhibition (IC50) was put at 440 nM. Moreover, in data set [5], the logP is 3.1.
As for `COc1ccc([C@@H]2Cc3c(C)cccc3N(CCN(C)C)C(=O)[C@@H]2OC(C)=O)cc1`, the “Decrease in blood pressure” value in data set [1] amounted to 10%; in data set [2], 12%; in data set [3] it was 6%. This compound showed a half-inhibitory concentration (IC50) in data set [4] of 2500 nM. The same compound came in with a lipophilicity (logP) in data set [5] of 1.7.
As to `COc1ccc([C@@H]2Cc3cc(OC(=O)C(C)(C)C)ccc3N(CCN(C)C)C(=O)[C@@H]2OC(C)=O)cc1`, the “Decrease in blood pressure” value in data set [1] came to 14%; in data set [2], 16%; in data set [3] it was 13%. For the same compound, in data set [4], the IC50 came out at 5200 nM. Also, in data set [5], the lipophilicity (logP) was found to be 2.9.
For the compound `COc1ccc([C@@H]2Cc3c(cccc3[N+](=O)[O-])N(CCN(C)C)C(=O)[C@@H]2OC(C)=O)cc1`, the “Decrease in blood pressure” value in data set [1] was 12%; in data set [2] it was 14%; in data set [3], 16%. In data set [4], this compound showed an IC50 of 370 nM. In data set [5], the logP is 1.7.
For `COc1ccc([C@@H]2Cc3c(OC)cccc3N(CCN(C)C)C(=O)[C@@H]2OC(C)=O)cc1`, the “Decrease in blood pressure” value in data set [1] came to 0%; in data set [2] it was 1%; in data set [3], 0%. For the same compound, in data set [5], the logP amounted to 1.9.
As to `COc1ccc([C@@H]2Cc3c(C(=O)O)cccc3N(CCN(C)C)C(=O)[C@@H]2OC(C)=O)cc1`, the “Decrease in blood pressure” value in data set [1] is 9%; in data set [2] it was 10%; in data set [3] it was 8%. In data set [4], the 50% inhibitory concentration (IC50) was more than 30000 nM. In data set [5], this compound had a logP of -4.1.
For the compound `COc1ccc([C@@H]2Cc3c(C(=O)OCc4ccccc4)cccc3N(CCN(C)C)C(=O)[C@@H]2OC(C)=O)cc1`, the “Decrease in blood pressure” value turned out to be 8% in data set [1], 8% in data set [2] and 4% in data set [3]. In data set [4], this compound yielded a half-inhibitory concentration (IC50) of 3500 nM. In addition, in data set [5], the log partition coefficient (logP) is 3.3.
Regarding `COc1ccc([C@@H]2Cc3c(ccc(Br)c3OC)N(CCN(C)C)C(=O)[C@@H]2OC(C)=O)cc1`, the “Decrease in blood pressure” value worked out at 12% in data set [1], 11% in data set [2] and 18% in data set [3]. In data set [4], this compound came in with a half-maximal inhibitory concentration (IC50) of 580 nM. For the same compound, the lipophilicity (logP) in data set [5] is 2.4.
Consider `CCC[C@H]1C(=O)N(CCN(C)C)c2cccc(C(F)(F)F)c2C[C@H]1c1ccc(OC)cc1`, for which the “Decrease in blood pressure” value in data set [1] stood at 19%; in data set [2] it was 24%; in data set [3] it was 14%. Also, the 50% inhibitory concentration (IC50) in data set [4] came out at 950 nM. The compound further came in with a logP in data set [5] of 4.9.
As to `COc1ccc([C@@H]2Cc3c(cccc3C(F)(F)F)N(CCN(C)C(C)=O)C(=O)[C@@H]2OC(C)=O)cc1`, the “Decrease in blood pressure” value is 1% in data set [1], 5% in data set [2] and 2% in data set [7]. For the same compound, it took 4500 nM to reach half-maximal inhibition in data set [4] (IC50).
On to `COc1ccc([C@@H]2Cc3cc(OCc4ccccc4)ccc3N(CCN(C)C)C(=O)[C@@H]2OC(C)=O)cc1`, for which the results for the “Decrease in blood pressure” value in data set [1], in data set [2] and in data set [3] were 10%, 11% and 8%, respectively. In data set [4], this compound registered a half-maximal inhibitory concentration (IC50) of 730 nM. The same compound registered a lipophilicity (logP) in data set [5] of 3.4.
For the compound `COc1ccc([C@@H]2Cc3cc(Sc4ccccc4)ccc3N(CCN(C)C)C(=O)[C@@H]2OC(C)=O)cc1`, the “Decrease in blood pressure” value in data set [1] is recorded as 17%; in data set [2] it was 19%; in data set [3], 15%. This compound also came in with a concentration for half-maximal inhibition (IC50) in data set [4] of 690 nM. In addition, the logP in data set [5] came to 3.8.
With `COc1ccc([C@@H]2Cc3cc(OC(F)F)ccc3N(CCN(C)C)C(=O)[C@@H]2OC(C)=O)cc1`, the “Decrease in blood pressure” value in data set [1] worked out at 13%; in data set [2] it was 16%; in data set [3] it was 12%. The compound also registered an IC50 in data set [4] of 960 nM. Further, the log partition coefficient (logP) in data set [5] came to 1.8.
